# Measured values: ChEMBL document CHEMBL1629486, “Antimicrobial, antitumor and 5α-reductase inhibitor activities of some hydrazonoyl substituted pyrimidinones” (Eur J Med Chem, 2010)
# What was measured:
# [1] = tested on: Syncephalastrum racemosum; assay: Antimicrobial activity against Syncephalastrum racemosum at 1 to 5 ug/ml by agar well diffusion method; assay type: functional
# Procedure, shortened: (§1)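 Agar well diffusion against bacteria and fungi. Inhibition zone is scored beyond the control: ++ 0.6–1.0 cm, + 0.1–0.5 cm, 0 no inhibition.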
# Candida albicans = assay: Antimicrobial activity against Candida albicans at 1 to 5 ug/ml by agar well diffusion method; assay type: functional; procedure, shortened: as §1
# Staphylococcus aureus = assay: Antimicrobial activity against Staphylococcus aureus at 1 to 5 ug/ml by agar well diffusion method; assay type: functional; procedure, shortened: as §1
# Pseudomonas aeruginosa = assay: Antimicrobial activity against Pseudomonas aeruginosa at 1 to 5 ug/ml by agar well diffusion method; assay type: functional; procedure, shortened: as §1
# Bacillus subtilis = assay: Antimicrobial activity against Bacillus subtilis at 1 to 5 ug/ml by agar well diffusion method; assay type: functional; procedure, shortened: as §1
# Escherichia coli = assay: Antimicrobial activity against Escherichia coli at 1 to 5 ug/ml by agar well diffusion method; assay type: functional; procedure, shortened: as §1
# Rattus norvegicus [2] = species on record: Rattus norvegicus; assay: Acute toxicity in albino rat; assay type: organism-based; settings: in vivo
# Procedure, shortened: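 Male albino rats received injections of increasing doses. LD50 and LD90, the doses killing 50% and 90% of the animals, were calculated by the Austen and Brocklehurst method.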
# Rattus norvegicus [3] = assay: Effect on circulating testosterone and dihydrotestosterone level in sc dosed Sprague-Dawley rat by radioimmunoassay; assay type: functional
# Procedure, shortened: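 Rats were given a range of doses of the 5α-reductase inhibitors. Serum testosterone and DHT were measured by radioimmunoassay with specific antisera, without prior chromatography. Serum (0.5 mL) was extracted with 2 mL peroxide-free diethyl ether by shaking for 60 s. Levels were compared with vehicle-treated controls, and ED50 was derived.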
# Rattus norvegicus [4] = assay: Effect on circulating testosterone and dihydrotestosterone level in sc dosed Sprague-Dawley rat by radioimmunoassay relative to anastrozole; assay type: functional
# Procedure, shortened: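 Serum testosterone and DHT were measured by RIA in ether extracts of serum (0.5 mL serum, 2 mL diethyl ether, 60 s shaking), without chromatography, in rats dosed at several levels. Relative potency is the ED50 of anastrozole divided by the ED50 of the test agent, where ED50 is the dose giving 50% of the pharmacological response.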
# Aspergillus fumigatus = assay: Antimicrobial activity against Aspergillus fumigatus at 1 to 5 ug/ml by agar well diffusion method; assay type: functional; procedure, shortened: as §1
# Penicillium italicum = assay: Antimicrobial activity against Penicillium italicum at 1 to 5 ug/ml by agar well diffusion method; assay type: functional; procedure, shortened: as §1
Structure (SMILES),diameter of the inhibition zone (DIZ) [1],diameter of the inhibition zone (DIZ) (Candida albicans),diameter of the inhibition zone (DIZ) (Staphylococcus aureus),diameter of the inhibition zone (DIZ) (Pseudomonas aeruginosa),diameter of the inhibition zone (DIZ) (Bacillus subtilis),diameter of the inhibition zone (DIZ) (Escherichia coli),LD50 (Rattus norvegicus [2]),LD90 (Rattus norvegicus [2]),ED50 (Rattus norvegicus [3]),Ratio ED50 (Rattus norvegicus [4]),diameter of the inhibition zone (DIZ) (Aspergillus fumigatus),diameter of the inhibition zone (DIZ) (Penicillium italicum)
CCOC(=O)c1ccc(N/N=C(\C(=O)c2ccc(Cl)cc2)c2nc(C)cc(=O)[nH]2)cc1,0 cm,0 cm,0 cm,0 cm,0 cm,0 cm,2.34133 mg/kg,3.21717 mg/kg,0.000198 mg/kg,5.505,0 cm,0 cm
Cc1cc(=O)[nH]c(/C(=N/Nc2cccc([N+](=O)[O-])c2)C(=O)c2ccc(Cl)cc2)n1,0 cm,0 cm,0.6 cm,0 cm,0.1 cm,0.1 cm,2.55348 mg/kg,3.30012 mg/kg,0.000188 mg/kg,5.798,0 cm,0 cm
COc1ccc(N/N=C(\C(=O)c2ccc(Cl)cc2)c2nc(C)cc(=O)[nH]2)cc1,0 cm,0 cm,0 cm,0 cm,0 cm,0 cm,–,–,–,–,0 cm,0 cm
Cc1cccc(N/N=C(\C(=O)c2ccc(Cl)cc2)c2nc(C)cc(=O)[nH]2)c1,0 cm,0 cm,0 cm,0 cm,0 cm,0 cm,2.555 mg/kg,3.98654 mg/kg,0.000174 mg/kg,6.264,0 cm,0 cm
Cc1cc(=O)[nH]c(/C(=N/Nc2cccc(Cl)c2)C(=O)c2ccc(Cl)cc2)n1,0 cm,0 cm,0 cm,0 cm,0 cm,0.1 cm,2.13345 mg/kg,2.98032 mg/kg,0.000591 mg/kg,1.844,0 cm,0 cm
CC(C)(C#N)c1cc(Cn2cncn2)cc(C(C)(C)C#N)c1 [ANASTROZOLE],–,–,–,–,–,–,–,–,–,1,–,–
CN(C/C=C/C#CC(C)(C)C)Cc1cccc2ccccc12 [TERBINAFINE],1.1 cm,0.6 cm,–,–,–,–,–,–,–,–,1.1 cm,1.1 cm
O=C(N[C@H](CO)[C@H](O)c1ccc([N+](=O)[O-])cc1)C(Cl)Cl [CHLORAMPHENICOL],–,–,0.6 cm,1.1 cm,1.1 cm,0.6 cm,–,–,–,–,–,–
Cc1cc(=O)[nH]c(/C(=N/Nc2ccc([N+](=O)[O-])cc2)C(=O)c2ccc(Cl)cc2)n1,0 cm,0 cm,0.6 cm,0 cm,0 cm,0.1 cm,2.34523 mg/kg,3.29098 mg/kg,0.000478 mg/kg,2.28,0 cm,0 cm
Cc1cc(=O)[nH]c(/C(=N/Nc2ccc(Cl)cc2)C(=O)c2ccc(Cl)cc2)n1,0 cm,0 cm,0 cm,0 cm,0 cm,0 cm,2.34537 mg/kg,3.12376 mg/kg,0.000611 mg/kg,1.784,0 cm,0 cm
